Measured values reported in ChEMBL document CHEMBL1157775, “Novel hexahydropyrrolo[3,4-c]pyrrole CCR5 antagonists” (Bioorg Med Chem Lett, 2010).
pIC50: −log10 of the molar value.

Tests used:
[1] = tested on: Human immunodeficiency virus 1; assay: Antiviral activity against HIV1 NL4-3 infected in human JC53-BL cells assessed as luciferase activity after 3 days post infection; format: functional, organism-based; settings: Human immunodeficiency virus 1, NL4-3, JC53BL, 72 h
In short: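 Pseudotyped virus in culture supernatant was harvested after 2 days. It was used to infect JC53-BL reporter cells. Luciferase reporter activity was read 3 days post-infection. IC50 in nM is reported as the mean of two experiments.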

[2] = Intrinsic clearance in human liver microsomes assessed per mg of protein; format: ADME, Microsome
In short: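 Human liver microsomes. Intrinsic clearance is expressed as µl/min/mg protein.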

[3] = target: C-C chemokine receptor type 5 (Homo sapiens, UniProt P51681); assay: Binding affinity at CCR5 receptor by radiolabeled RANTES binding assay
Sequence of C-C chemokine receptor type 5 (P51681 whole entry): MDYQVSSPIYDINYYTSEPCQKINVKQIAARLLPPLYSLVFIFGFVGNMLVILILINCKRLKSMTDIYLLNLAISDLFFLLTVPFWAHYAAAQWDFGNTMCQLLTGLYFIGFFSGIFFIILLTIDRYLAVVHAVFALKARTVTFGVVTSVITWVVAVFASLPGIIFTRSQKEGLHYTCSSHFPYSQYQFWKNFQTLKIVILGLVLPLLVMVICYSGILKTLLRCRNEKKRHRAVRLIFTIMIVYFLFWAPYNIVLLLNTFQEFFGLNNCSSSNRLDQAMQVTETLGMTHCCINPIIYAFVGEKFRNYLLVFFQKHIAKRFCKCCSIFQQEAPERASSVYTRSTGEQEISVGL

[4] = Intrinsic clearance in rat liver microsomes assessed per mg of protein; format: ADME, Microsome
In short: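 Rat liver microsomes. Intrinsic clearance is expressed per mg protein. Values ≥90 µl/min were taken as high clearance.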

[5] = Permeability from apical to basolateral side of human Caco-2 cells after 21 days; format: ADME, cell-based; settings: read-out: permeability
[6] = AUC in rat at 10 mg/kg, po; format: ADME, organism-based; parameters: dose 10 mg/kg, route oral; settings: plasma
In short: (§1)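 Rat PK. Single IV dose of 1 mg/kg and oral dose of 10 mg/kg. Oral AUC (ng·h/mL) and %F were derived from the PO arm. Clearance (mL/min/kg) was taken from the IV arm.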

[7] = Oral bioavailability in rat at 10 mg/kg; format: ADME, organism-based; settings: in vivo; in short: as §1
[8] = Clearance in rat at 1 mg/kg, iv; format: ADME, organism-based; parameters: dose 1 mg/kg, route intravenous; settings: in vivo; in short: as §1
Caco-2 = assay: Efflux ratio of permeability from basolateral to apical over apical to basolateral side in human Caco-2 cells after 21 days; settings: caco-2, 504 h
[9] = AUC in dog at 10 mg/kg, po; format: ADME, organism-based, Canis lupus familiaris; parameters: dose 10 mg/kg, route oral; settings: plasma
In short: (§2)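 Dog PK. Single IV dose of 1 mg/kg, then an oral dose of 10 mg/kg; one case used 1 mg/kg both IV and PO. AUC and %F were determined after the oral dose. Clearance (ml/min/kg) was determined from the IV dose.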

[10] = Clearance in dog at 1 mg/kg, iv; format: ADME, organism-based, Canis lupus familiaris; parameters: dose 1 mg/kg, route intravenous; settings: in vivo; in short: as §2
[11] = Oral bioavailability in dog at 10 mg/kg; format: ADME, organism-based, Canis lupus familiaris; settings: in vivo; in short: as §2
[12] = Intrinsic clearance in dog liver microsomes assessed per mg of protein; format: ADME, Canis lupus familiaris, Microsome

Row | SMILES | pIC50 [1] | microsomal CLint [2] [µL/min/mg] | pIC50 [3] | microsomal CLint [4] [µL/min/mg] | further results
1 | Cc1cc(C#N)nc(C)c1C(=O)N1C[C@H]2CN(CC[C@H](NC(=O)C3CCCC3)c3ccccc3)C[C@H]2C1 |  | 227 | 7.92 | 144 | Papp A→B [5]: 3 ×10⁻⁶ cm/s
2 | Cc1cccc(C)c1C(=O)N1C[C@H]2CN(CC[C@H](NC(=O)C3CCCCC3)c3ccccc3)C[C@H]2C1 | 7.52 |  | 8.52 |  | 
3 | CC(=O)N1C[C@H]2CN(CC[C@H](NC(=O)C3CCCC3)c3ccccc3)C[C@H]2C1 | < 6.00 |  | 6.33 |  | 
4 | Cc1ccnc(C)c1C(=O)N1C[C@H]2CN(CC[C@H](NC(=O)C3CCCC3)c3ccccc3)C[C@H]2C1 |  | 67 | 8.15 | 89 | AUC [6]: 65 ng·h/mL; bioavailability [7]: 6.4%; Papp A→B [5]: 4 ×10⁻⁶ cm/s; clearance [8]: 151 mL/min/kg
5 | Cc1ncnc(C)c1C(=O)N1C[C@H]2CN(CC[C@H](NC(=O)CC3CC(F)(F)C3)c3ccccc3)C[C@H]2C1 | 8.52 | 60 | 7.70 | 61 | 
6 | COc1cc(C)c(C(=O)N2C[C@H]3CN(CC[C@H](NC(=O)C4CCCC4)c4ccccc4)C[C@H]3C2)c(C)c1 | 9.40 | 241 | 7.59 | 236 | Ratio (Caco-2): 2; Papp A→B [5]: 33 ×10⁻⁶ cm/s
7 | Cc1cc(F)cc(C)c1C(=O)N1C[C@H]2CN(CC[C@H](NC(=O)C3CCCC3)c3ccccc3)C[C@H]2C1 | 8.52 | 236 | 8.22 | 517 | 
8 | Cc1cccc(C)c1C(=O)N1C[C@H]2CN(CC[C@H](NC(=O)C(C)C)c3ccccc3)C[C@H]2C1 | 7.00 |  | 7.96 |  | 
9 | Cc1ncnc(C)c1C(=O)N1C[C@H]2CN(CC[C@H](NC(=O)CC3CCC(F)(F)CC3)c3ccccc3)C[C@H]2C1 | 8.22 | 83 | 7.57 | 46 | AUC [6]: 215 ng·h/mL; AUC [9]: 4210 ng·h/mL; clearance [10]: 44 mL/min/kg; bioavailability [7]: 15%; bioavailability [11]: 103%; microsomal CLint [12]: 30 µL/min/mg; clearance [8]: 99 mL/min/kg
10 | Cc1ncnc(C)c1C(=O)N1C[C@H]2CN(CC[C@H](NC(=O)C3CCCC3)c3ccccc3)C[C@H]2C1 |  | 35 | 7.85 | 51 | AUC [6]: 309 ng·h/mL; bioavailability [7]: 17%; Papp A→B [5]: 1.3 ×10⁻⁶ cm/s; clearance [8]: 131 mL/min/kg
11 | O=C(N[C@@H](CCN1C[C@@H]2CN(C(=O)c3c(Cl)cccc3Cl)C[C@@H]2C1)c1ccccc1)C1CCCC1 | 7.04 | 389 | 7.85 |  | 
12 | Cc1cccc(C)c1C(=O)N1C[C@H]2CN(CC[C@H](NC(=O)C3CCC(F)(F)CC3)c3ccccc3)C[C@H]2C1 | 8.05 |  | 8.40 |  | 
13 | Cc1cc[n+]([O-])c(C)c1C(=O)N1C[C@H]2CN(CC[C@H](NC(=O)C3CCCC3)c3ccccc3)C[C@H]2C1 | 7.72 | 6 | 7.36 | 12 | Ratio (Caco-2): 300; Papp A→B [5]: 0.1 ×10⁻⁶ cm/s
14 | Cc1cccc(Cl)c1C(=O)N1C[C@H]2CN(CC[C@H](NC(=O)C3CCCC3)c3ccccc3)C[C@H]2C1 | 8.52 | 264 | 8.05 |  | 
15 | Cc1cccc(C)c1C(=O)N1C[C@H]2CN(CC[C@H](NC(=O)c3ccccc3)c3ccccc3)C[C@H]2C1 | 6.91 |  | 8.10 |  | 
16 | Cc1cccc(C)c1C(=O)N1C[C@H]2CN(CC[C@H](NC(=O)C3CCC3)c3ccccc3)C[C@H]2C1 | 7.41 |  | 8.15 |  | 

Continued, in another order:

Row | pIC50 [1] | microsomal CLint [2] [µL/min/mg] | pIC50 [3] | microsomal CLint [4] [µL/min/mg] | SMILES | further results
17 | 7.39 | 45 | 7.52 |  | Cc1ncnc(C)c1C(=O)N1C[C@H]2CN(CC[C@H](NC(=O)CC3CC(F)(F)C3)c3cc(F)cc(F)c3)C[C@H]2C1 | 
18 | 6.26 |  | 7.72 |  | Cc1noc(C)c1C(=O)N1C[C@H]2CN(CC[C@H](NC(=O)C3CCCC3)c3ccccc3)C[C@H]2C1 | 
19 | 8.40 |  | 8.22 |  | CCO/N=C(\c1ccc(Br)cc1)C1CCN(C2(C)CCN(C(=O)c3c(C)cccc3C)CC2)CC1 | 
20 | 7.00 |  | 7.82 |  | Cc1cccc(C)c1C(=O)N1C[C@H]2CN(CC[C@H](NC(=O)C3CCOC3)c3ccccc3)C[C@H]2C1 (some centres undefined) | 
21 | 7.07 |  | 7.74 |  | Cc1cccc(C)c1C(=O)N1C[C@H]2CN(CC[C@H](NC(=O)c3ccoc3)c3ccccc3)C[C@H]2C1 | 
22 | 6.69 | 30 | 7.47 | 31 | Cc1ncnc(C)c1C(=O)N1C[C@H]2CN(CC[C@H](NC(=O)CC3CC(F)(F)C3)c3cccc(C#N)c3)C[C@H]2C1 | 
23 | 8.22 | 25 | 7.52 | 25 | Cc1cc(=O)[nH]c(C)c1C(=O)N1C[C@H]2CN(CC[C@H](NC(=O)C3CCCC3)c3ccccc3)C[C@H]2C1 | Ratio (Caco-2): 5; Papp A→B [5]: 0.5 ×10⁻⁶ cm/s
24 | 6.88 |  | 7.82 |  | CC(=O)N[C@@H](CCN1C[C@@H]2CN(C(=O)c3c(C)cccc3C)C[C@@H]2C1)c1ccccc1 | 
25 | 8.15 | 256 | 8.22 | 322 | Cc1cccc(C)c1C(=O)N1C[C@H]2CN(CC[C@H](NC(=O)C3CCCC3)c3ccccc3)C[C@H]2C1 | Ratio (Caco-2): 5; AUC [6]: 31 ng·h/mL; bioavailability [7]: 2.7%; Papp A→B [5]: 4 ×10⁻⁶ cm/s; clearance [8]: 134 mL/min/kg
26 | 8.96 | 113 | 7.92 | 24 | Cc1ncnc(C)c1C(=O)N1C[C@H]2CN(CC[C@H](NC(=O)CC3CCC(F)(F)CC3)c3cccc(F)c3)C[C@H]2C1 | 
27 | 8.52 |  |  |  | Cc1nnc(C(C)C)n1[C@H]1C[C@H]2CC[C@@H](C1)N2CC[C@H](NC(=O)C1CCC(F)(F)CC1)c1ccccc1 [MARAVIROC] | 
